In brackets after ≈: the same amount, converted by molar mass.
How the values were obtained:
Format in all cases: functional
Staphylococcus aureus [1] = assay: Antimicrobial activity against epidemic methicillin-resistant Staphylococcus aureus 15 by standard microdilution method
Procedure, shortened: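 Broth microdilution following NCCLS guidelines, at least in duplicate, against EMRSA-15 (mecA) precultured on nutrient agar. Medium was cation-adjusted Mueller-Hinton broth with 20 mg/L Ca2+ and 10 mg/L Mg2+. Inoculum was 5 × 10^5 cfu in 0.9% saline, set against a McFarland standard. Compounds were dissolved in DMSO (final ≤3.125% v/v) and tested at 1–512 µg/mL in 2-fold series. MIC was the lowest concentration with no visible growth.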

Staphylococcus aureus [2] = assay: Antimicrobial activity against Staphylococcus aureus ATCC 25923 by standard microdilution method
Procedure, shortened: (§1)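 Broth microdilution per NCCLS guidelines, at least in duplicate, in cation-adjusted Mueller-Hinton broth (20 mg/L Ca2+, 10 mg/L Mg2+). Strains were grown first on nutrient agar. Inoculum of 5 × 10^5 cfu was set in 0.9% saline against a McFarland standard. Compounds were dissolved in DMSO and given as 2-fold serial dilutions, final 1–512 µg/mL, with at most 3.125% v/v DMSO. MIC is the lowest concentration showing no visible growth.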

Staphylococcus aureus [3] = assay: Antimicrobial activity against TetK multidrug efflux pump possessing Staphylococcus aureus XU-212 by standard microdilution method; procedure, shortened: as §1
[4] = tested on: Mycobacterium tuberculosis; assay: Antimicrobial activity against Mycobacterium tuberculosis
Staphylococcus aureus [5] = assay: Antimicrobial activity against Staphylococcus aureus ATCC 6538

SMILES | MIC (Staphylococcus aureus [1]) [µg/mL] | MIC (Staphylococcus aureus [2]) [µg/mL] | MIC (Staphylococcus aureus [3]) [µg/mL] | MIC [4] [µg/mL] | MIC (Staphylococcus aureus [5]) [µg/mL]
C/C=C(\C)C(=O)O[C@H]1[C@H](O)[C@@H](O)[C@H](O[C@@H]2[C@H]3OC(=O)CCCCCCCCC[C@H](CCCCC)O[C@@H]4O[C@H](C)[C@@H](O)[C@H](O)[C@H]4O[C@@H]4O[C@H](CO)[C@@H](O)[C@H](O)[C@H]4O[C@H](O[C@H]2C)[C@@H]3OC(=O)[C@@H](C)CC)O[C@@H]1C [SCAMMONIN I] | 32 (≈ 31.3 µM) | 32 (≈ 31.3 µM) | 128 (≈ 125 µM) | – | –
CN(C)[C@@H]1C(O)=C(C(N)=O)C(=O)[C@@]2(O)C(O)=C3C(=O)c4c(O)cccc4[C@@](C)(O)[C@H]3C[C@@H]12 [TETRACYCLINE] | 0.15 (≈ 0.338 µM) | 0.08 (≈ 0.18 µM) | 64 (≈ 144 µM) | – | –
CCCCC[C@H]1CCCCCCCCCC(=O)O[C@H]2[C@H](O)[C@@H](CO)O[C@@H](O[C@H]3[C@H](O1)O[C@H](C)[C@H](O)[C@@H]3O)[C@@H]2O[C@@H]1O[C@@H](C)[C@H](OC(=O)[C@@H](C)CC)[C@@H](O[C@@H]2O[C@@H](C)[C@H](O)[C@@H](O)[C@H]2O)[C@H]1OC(=O)[C@@H](C)CC [TRICOLORIN A] | 4 (≈ 3.91 µM) | 16 (≈ 15.6 µM) | 8 (≈ 7.82 µM) | 16 (≈ 15.6 µM) | 1 (≈ 0.977 µM)
CCCCC[C@H]1CCCCCCCCCC(=O)O[C@H]2[C@H](O)[C@@H](CO)O[C@@H](O[C@H]3[C@H](O1)O[C@H](C)[C@H](O)[C@@H]3O)[C@@H]2O[C@@H]1O[C@@H](C)[C@H](OC(=O)C(C)C)[C@@H](O[C@@H]2O[C@@H](C)[C@H](O)[C@@H](O)[C@H]2O)[C@H]1OC(=O)[C@@H](C)CC [TRICOLORIN B] | 16 (≈ 15.9 µM) | 32 (≈ 31.7 µM) | 16 (≈ 15.9 µM) | 16 (≈ 15.9 µM) | 1 (≈ 0.991 µM)
CCCCC[C@H]1CCCCCCCCCC(=O)O[C@H]2[C@H](O)[C@@H](CO)O[C@@H](O[C@H]3[C@H](O1)O[C@H](C)[C@H](O)[C@@H]3O)[C@@H]2O[C@@H]1O[C@@H](C)[C@H](OC(=O)[C@H](C)[C@@H](C)O)[C@@H](O[C@@H]2O[C@@H](C)[C@H](O)[C@@H](O)[C@H]2O)[C@H]1OC(=O)[C@@H](C)CC [TRICOLORIN C] | 32 (≈ 30.8 µM) | 32 (≈ 30.8 µM) | 16 (≈ 15.4 µM) | 16 (≈ 15.4 µM) | 1 (≈ 0.962 µM)
CCCCC[C@H]1CCCCCCCCCC(=O)OC[C@H]2O[C@@H](O[C@H]3[C@H](O1)O[C@H](C)[C@H](O)[C@@H]3O)[C@H](O[C@@H]1O[C@@H](C)[C@H](OC(=O)[C@@H](C)CC)[C@@H](O[C@@H]3O[C@@H](C)[C@H](O)[C@@H](O)[C@H]3O)[C@H]1OC(=O)[C@@H](C)CC)[C@@H](O)[C@@H]2O [TRICOLORIN D] | 32 (≈ 31.3 µM) | 16 (≈ 15.6 µM) | 32 (≈ 31.3 µM) | 16 (≈ 15.6 µM) | 1 (≈ 0.977 µM)
CCCCC[C@H]1CCCCCCCCCC(=O)O[C@H]2[C@H](O)[C@@H](CO)O[C@@H](O[C@H]3[C@H](O1)O[C@H](C)[C@@H](O)[C@@H]3O)[C@@H]2O[C@@H]1O[C@@H](C)[C@H](OC(=O)[C@@H](C)CC)[C@@H](O[C@@H]2O[C@@H](C)[C@H](O)[C@@H](O)[C@H]2O)[C@H]1OC(=O)[C@@H](C)CC [TRICOLORIN E] | 8 (≈ 7.82 µM) | 16 (≈ 15.6 µM) | 8 (≈ 7.82 µM) | 16 (≈ 15.6 µM) | 1 (≈ 0.977 µM)
CCCCC[C@H]1CCCCCCCCCC(=O)O[C@H]2[C@H](O[C@H]3[C@H](O[C@H]4[C@H](O1)O[C@H](C)[C@H](O)[C@@H]4O)O[C@H](CO)[C@@H](O)[C@@H]3O)O[C@H](C)[C@@H](O)[C@@H]2O [TRICOLORIN F] | > 512 | > 512 | > 512 | – | –
CCCCC[C@H](CCCCCCCCCC(=O)OC[C@H]1O[C@H]2O[C@H]3[C@H](O[C@@H](CCCCC)CCCCCCCCCC(=O)O[C@H]4[C@H](O[C@@H]2[C@@H](O)[C@@H]1O)O[C@H](C)[C@@H](O)[C@@H]4O)O[C@H](C)[C@H](O)[C@@H]3O)O[C@@H]1O[C@H](C)[C@H](O)[C@H](O)[C@H]1O[C@@H]1O[C@H](CO)[C@@H](O)[C@H](O)[C@H]1O[C@@H]1O[C@H](C)[C@@H](O)[C@H](O)[C@H]1O [TRICOLORIN J] | > 256 | > 256 | > 256 | – | –

From ChEMBL document CHEMBL1157295, “Polyacylated oligosaccharides from medicinal Mexican morning glory species as antibacterials and inhibitors of multidrug resistance in Staphylococcus aureus” (2006)
